From ChEMBL document CHEMBL1140221, “Novel naphthalene-N-sulfonyl-D-glutamic acid derivatives as inhibitors of MurD, a key peptidoglycan biosynthesis enzyme” (J Med Chem, 2008) come the findings set out here.

SMILES strings stand for the structures.

System in one test: not listed separately
Nature of the test: Inhibition of Escherichia coli MurD.
The IC50 is the point on the concentration scale where inhibition reaches its midpoint. Read a low IC50 as greater potency. On to `CCCCOc1ccc2cc(S(=O)(=O)N[C@H](CCC(=O)O)C(=O)O)ccc2c1`, for which the IC50 was 280 µM.
`CCCCCCOc1ccc2cc(S(=O)(=O)N[C@H](CCC(=O)O)C(=O)O)ccc2c1` came in with an IC50 of 176 µM.
Turning to `CCCCOc1ccc2cc(C(=O)N[C@H](CCC(=O)O)C(=O)O)ccc2c1`, the IC50 is more than 1000 µM.
Still for that read-out and setting: the figure for `CCCCOc1ccc2cc(S(=O)(=O)NCCCC(=O)O)ccc2c1` is more than 2000 µM; for `O=C(O)CC[C@@H](NS(=O)(=O)c1ccc(-c2ccccc2)cc1)C(=O)O` it is 1720 µM; for `O=C(O)CC[C@@H](NS(=O)(=O)c1ccc2ccccc2c1)C(=O)O` it is 810 µM.
The molecule `CCOC(=O)COc1ccc2cc(S(=O)(=O)N[C@H](CCC(=O)O)C(=O)O)ccc2c1` had an IC50 of 192 µM.
Molecule `CCCCOc1ccc(S(=O)(=O)N[C@H](CCC(=O)O)C(=O)O)c2ccccc12` had an IC50 of more than 1000 µM.
On the same count and under the same terms, the same measure for `COc1ccc2cc(S(=O)(=O)N[C@H](CCC(=O)O)C(=O)O)ccc2c1`: 590 µM; for `CCCCOc1ccc2cc(S(=O)(=O)N[C@@H](CCC(=O)O)C(=O)O)ccc2c1`: 710 µM; for `CCCCOc1ccc2cc(S(=O)(=O)N(C)[C@H](CCC(=O)O)C(=O)O)ccc2c1`: more than 1000 µM.
On the same count and under the same terms, the same measure for `CCCCOc1cccc2c(S(=O)(=O)N[C@H](CCC(=O)O)C(=O)O)cccc12`: more than 1000 µM; for `O=C(O)CC[C@@H](NS(=O)(=O)c1ccc2cc(OC3CCCC3)ccc2c1)C(=O)O`: 400 µM.
On the same count and under the same terms, the same measure for `O=C(O)CC[C@@H](NS(=O)(=O)c1ccc2cc(OCc3ccccc3)ccc2c1)C(=O)O`: 239 µM.
`CCCOc1ccc2cc(S(=O)(=O)N[C@H](CCC(=O)O)C(=O)O)ccc2c1` came in with an IC50 of 305 µM.
In the case of `C[C@@H](CS(=O)(=O)N[C@H](CCC(=O)O)C(=O)O)S(=O)(=O)c1ccc2ccccc2c1`, the IC50 was more than 2000 µM.
For the molecule `O=C(O)CCCOc1ccc2cc(S(=O)(=O)N[C@H](CCC(=O)O)C(=O)O)ccc2c1`, the IC50 was more than 1000 µM.
`CCCCOc1ccc2cc(CN[C@H](CCC(=O)O)C(=O)O)ccc2c1` had an IC50 of more than 1000 µM.
`O=C(O)CC[C@@H](NS(=O)(=O)c1ccc2cc(OCCCc3ccccc3)ccc2c1)C(=O)O` gave an IC50 of 132 µM.
On the same count and under the same terms, the figure for `CCCCOc1ccc2ccc(S(=O)(=O)N[C@H](CCC(=O)O)C(=O)O)cc2c1` is 180 µM; for `CCCCOc1ccc2cc(S(=O)(=O)NCC(=O)O)ccc2c1` it is more than 2000 µM.
Same read-out and setting: the same measure for `CCCCOc1ccc2cc(S(=O)(=O)N[C@H](CCC(=O)OC)C(=O)OC)ccc2c1`: more than 2000 µM; for `O=C(O)CC[C@@H](NS(=O)(=O)c1ccc2cc(OCC(=O)O)ccc2c1)C(=O)O`: 630 µM.
On to `COc1cc(C#N)ccc1COc1ccc2cc(S(=O)(=O)N[C@H](CCC(=O)O)C(=O)O)ccc2c1`, for which the IC50 came out at 100 µM.

Another test has as its system Escherichia coli. Nature of the test: Inhibition of Escherichia coli MurD assessed as residual activity at 1 mM. Put shortly: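 Radiolabel MurD assay: E. coli enzyme, 25 µM UMA plus 25 µM D-[14C]Glu, Tris-HCl pH 8.6, MgCl2, 5% DMSO, compound at 1 mM; 30 min at 37 °C, acid-quenched, reverse-phase HPLC with radioactivity detection. Activity expressed relative to an inhibitor-free assay; mean of two independent experiments.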
Take `O=C(O)CC[C@@H](NC(=O)CCc1cccc(O)c1)C(=O)O`: the Activity was found to be 81%.
Same read-out and setting: the same measure for `Cc1ccc(S(=O)(=O)N[C@H](CCC(=O)O)C(=O)O)cc1`: 66%; for `O=C(O)CC[C@@H](NC(=O)/C=C/c1ccccc1)C(=O)O`: 91%; for `O=C(O)CC[C@@H](NS(=O)(=O)Cc1ccc(F)cc1Cl)C(=O)O`: 86%.
`O=C(O)CC[C@@H](NC(=O)CN1C(=O)c2ccccc2C1=O)C(=O)O`: the Activity was 92%.
Take `O=C(O)CC[C@@H](NS(=O)(=O)c1ccc(-c2ccccc2)cc1)C(=O)O`: the Activity came to 43%.
As to `O=C(O)CC[C@@H](NS(=O)(=O)c1ccc2ccccc2c1)C(=O)O`, the Activity stood at 35%.
Same read-out and setting: the figure for `O=C(O)CC[C@@H](NC(=O)C1Oc2ccccc2NC1=O)C(=O)O` (stereo partly specified) is 54%; for `O=C(O)CC[C@@H](NS(=O)(=O)Cc1ccccc1)C(=O)O` it is 84%.
Still for that read-out and setting: the figure for `C[C@@H](CS(=O)(=O)N[C@H](CCC(=O)O)C(=O)O)S(=O)(=O)c1ccc2ccccc2c1` is 75%.
With `O=C(O)CC[C@@H](NC(=O)COc1ccc2ccccc2c1)C(=O)O`, the Activity came to 76%.
Same read-out and setting: the figure for `CC(=O)Nc1ccc(S(=O)(=O)N[C@H](CCC(=O)O)C(=O)O)cc1` is 79%.
